According to ChEMBL document CHEMBL4373733, “Reinvestigating the synthesis and efficacy of small benzimidazole derivatives as presequence protease enhancers” (Eur J Med Chem, 2019):
Values belong to the molecule of their own block, whether it stands above or below them. Calls of active or inactive are those of the source. The rule behind the calls is not given here.

Tests used:
[1] = molecular target: T1, Presequence protease, mitochondrial (Homo sapiens) (UniProt Q5JRX3); experiment: Agonist activity at recombinant human N-terminal His6-tagged PreP expressed in Escherichia coli expression system assessed as increase in degradation of substrate V at 0.0001 to 10 uM measured every 30 sec for 10 mins by fluorometry
T1 sequence (whole entry): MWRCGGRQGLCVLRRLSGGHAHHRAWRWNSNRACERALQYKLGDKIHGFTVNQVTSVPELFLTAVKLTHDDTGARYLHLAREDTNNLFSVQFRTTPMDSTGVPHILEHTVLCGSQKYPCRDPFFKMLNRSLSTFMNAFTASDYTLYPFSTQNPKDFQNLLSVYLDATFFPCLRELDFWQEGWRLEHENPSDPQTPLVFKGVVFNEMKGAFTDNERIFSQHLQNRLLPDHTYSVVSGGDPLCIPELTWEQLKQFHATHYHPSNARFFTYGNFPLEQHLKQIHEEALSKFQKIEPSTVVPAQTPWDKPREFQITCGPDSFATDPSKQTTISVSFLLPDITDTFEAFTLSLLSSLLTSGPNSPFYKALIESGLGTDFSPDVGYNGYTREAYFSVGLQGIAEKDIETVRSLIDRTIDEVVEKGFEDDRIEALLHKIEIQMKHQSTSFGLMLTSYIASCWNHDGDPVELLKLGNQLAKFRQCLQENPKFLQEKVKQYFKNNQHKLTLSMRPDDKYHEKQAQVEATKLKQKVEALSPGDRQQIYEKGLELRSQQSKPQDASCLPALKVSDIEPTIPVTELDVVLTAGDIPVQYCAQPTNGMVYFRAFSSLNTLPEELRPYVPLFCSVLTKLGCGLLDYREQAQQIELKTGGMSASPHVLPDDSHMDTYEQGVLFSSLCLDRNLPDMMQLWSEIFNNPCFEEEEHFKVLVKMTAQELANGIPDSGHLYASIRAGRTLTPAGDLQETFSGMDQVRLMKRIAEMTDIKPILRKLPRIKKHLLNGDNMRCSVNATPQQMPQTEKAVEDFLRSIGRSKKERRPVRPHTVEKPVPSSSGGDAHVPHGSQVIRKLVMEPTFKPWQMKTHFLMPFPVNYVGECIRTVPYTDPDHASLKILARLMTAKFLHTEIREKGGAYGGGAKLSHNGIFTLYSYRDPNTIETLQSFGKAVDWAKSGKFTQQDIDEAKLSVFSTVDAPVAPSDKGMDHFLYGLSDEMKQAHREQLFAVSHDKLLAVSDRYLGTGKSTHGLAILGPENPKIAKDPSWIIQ
Summary of the method: (§1)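 hPreP expressed in E. coli at 25 °C (300μM IPTG, 16 h), purified by Ni-NTA, Source Q and Superdex 200, stored at −80 °C. Reaction: 0.1 μg (or 1 μg) hPreP in 20 mM HEPES pH 8.0, 10 mM MgCl₂, with substrate V (0.1 or 1.4 μg), 200 or 250 μl, room temperature (24–26 °C) or 37 °C. Fluorescence ex 320/em 405 nm. Degradation rate averaged over four independent experiments, mean ± SD.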

[2] = molecular target: Presequence protease, mitochondrial (Homo sapiens) (UniProt Q5JRX3); experiment: Agonist activity at recombinant human N-terminal His6-tagged PreP expressed in Escherichia coli expression system assessed as increase in degradation of substrate V by measuring catalytic rate at 10 uM measured every 30 sec for 10 mins by fluorometry (reference value: 1.4 +/- 0.1 /min)
[3] = substrate: O=[N+]([O-])c1ccc2nc(-c3cc(Br)ccc3O)n(Cc3cc(Br)ccc3O)c2c1; experiment: Agonist activity at recombinant human N-terminal His6-tagged PreP expressed in Escherichia coli expression system assessed as increase in degradation of substrate V by measuring catalytic rate at 10 uM measured every 30 sec for 10 mins by fluorometry (reference value: 1.4 +/- 0.1 /min); summary of the method: as §1
[4] = substrate: Nc1ccc([N+](=O)[O-])cc1/N=C/c1cc(Br)ccc1O; experiment: (§2) Agonist activity at recombinant human N-terminal His6-tagged PreP expressed in Escherichia coli expression system assessed as increase in degradation of substrate V by measuring catalytic rate at 0.01 uM measured every 30 sec for 10 mins by fluorometry (reference value: 1.4 +/- 0.1 /min); summary of the method: as §1
[5] = substrate: O=[N+]([O-])c1ccc2nc(-c3cc(Br)ccc3O)n(Cc3cc(Br)ccc3O)c2c1; experiment: as §2; summary of the method: as §1
[6] = substrate: Nc1ccc([N+](=O)[O-])cc1/N=C/c1cc(Br)ccc1O; experiment: (§3) Agonist activity at recombinant human N-terminal His6-tagged PreP expressed in Escherichia coli expression system assessed as increase in degradation of substrate V by measuring catalytic rate at 1 uM measured every 30 sec for 10 mins by fluorometry (reference value: 1.4 +/- 0.1 /min); summary of the method: as §1
[7] = substrate: O=[N+]([O-])c1ccc2nc(-c3cc(Br)ccc3O)n(Cc3cc(Br)ccc3O)c2c1; experiment: as §3; summary of the method: as §1
[8] = substrate: Nc1ccc([N+](=O)[O-])cc1/N=C/c1cc(Br)ccc1O; experiment: (§4) Agonist activity at recombinant human N-terminal His6-tagged PreP expressed in Escherichia coli expression system assessed as increase in degradation of substrate V by measuring catalytic rate at 0.1 uM measured every 30 sec for 10 mins by fluorometry (reference value: 1.4 +/- 0.1 /min); summary of the method: as §1
[9] = substrate: O=[N+]([O-])c1ccc2nc(-c3cc(Br)ccc3O)n(Cc3cc(Br)ccc3O)c2c1; experiment: as §4; summary of the method: as §1

Molecule: O=[N+]([O-])c1ccc2nc(-c3cc(Br)ccc3O)n(Cc3cc(Br)ccc3O)c2c1
Activity [1]: inactive

B1: Presequence protease, mitochondrial (Homo sapiens), Q5JRX3 (protein)
chain: T1 sequence (whole entry)
kcat [2]: 0.0217 s⁻¹
kcat [3]: 0.0233 s⁻¹
kcat [4]: 0.0233 s⁻¹
kcat [5]: 0.0183 s⁻¹
kcat [6]: 0.0217 s⁻¹
kcat [7]: 0.0217 s⁻¹
kcat [8]: 0.02 s⁻¹
kcat [9]: 0.02 s⁻¹

Now from value to molecule:

Activity [1]: inactive
Molecule: O=[N+]([O-])c1ccc2[nH]c(-c3cc(Br)ccc3O)nc2c1

Activity [1]: inactive
Molecule: Nc1ccc([N+](=O)[O-])cc1/N=C/c1cc(Br)ccc1O
